One block for each compound: values may come before it. Calls of active or inactive are those of the source. The calls are words filed in the database; no cut-off is given here.
Experiments:
[1] = biological target: T1, Lysine-specific histone demethylase 1A (Homo sapiens, UniProt O60341); experiment: Inhibition of recombinant LSD1 (unknown origin) using H3K4me2 as substrate by fluorescence assay
MAO-A [2] = biological target: T2, MAO-A (Homo sapiens, UniProt P21397); experiment: Inhibition of MAO-A (unknown origin) at 10 uM relative to control
T2 sequence (P21397 whole entry): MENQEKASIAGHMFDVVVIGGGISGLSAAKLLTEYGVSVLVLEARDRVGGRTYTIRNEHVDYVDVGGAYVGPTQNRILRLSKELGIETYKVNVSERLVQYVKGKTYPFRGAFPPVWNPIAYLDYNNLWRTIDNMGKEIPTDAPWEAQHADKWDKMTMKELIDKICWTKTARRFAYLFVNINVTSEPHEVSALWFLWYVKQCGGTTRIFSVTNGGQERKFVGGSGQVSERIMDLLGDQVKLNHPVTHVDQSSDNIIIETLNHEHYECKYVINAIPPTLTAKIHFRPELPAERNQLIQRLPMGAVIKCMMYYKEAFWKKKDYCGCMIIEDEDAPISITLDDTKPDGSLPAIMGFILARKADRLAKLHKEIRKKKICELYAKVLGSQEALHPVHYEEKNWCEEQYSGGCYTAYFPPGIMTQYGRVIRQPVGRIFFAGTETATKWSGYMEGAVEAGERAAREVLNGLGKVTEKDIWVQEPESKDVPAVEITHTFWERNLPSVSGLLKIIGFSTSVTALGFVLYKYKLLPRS

MAO-A [3] = biological target: T2, MAO-A; experiment: Inhibition of MAO-A (unknown origin) at 1 uM relative to control
MAO-B [4] = biological target: T3, MAO-B (Homo sapiens, UniProt P27338); experiment: Inhibition of MAO-B (unknown origin) at 10 uM relative to control
T3 sequence (P27338 whole entry): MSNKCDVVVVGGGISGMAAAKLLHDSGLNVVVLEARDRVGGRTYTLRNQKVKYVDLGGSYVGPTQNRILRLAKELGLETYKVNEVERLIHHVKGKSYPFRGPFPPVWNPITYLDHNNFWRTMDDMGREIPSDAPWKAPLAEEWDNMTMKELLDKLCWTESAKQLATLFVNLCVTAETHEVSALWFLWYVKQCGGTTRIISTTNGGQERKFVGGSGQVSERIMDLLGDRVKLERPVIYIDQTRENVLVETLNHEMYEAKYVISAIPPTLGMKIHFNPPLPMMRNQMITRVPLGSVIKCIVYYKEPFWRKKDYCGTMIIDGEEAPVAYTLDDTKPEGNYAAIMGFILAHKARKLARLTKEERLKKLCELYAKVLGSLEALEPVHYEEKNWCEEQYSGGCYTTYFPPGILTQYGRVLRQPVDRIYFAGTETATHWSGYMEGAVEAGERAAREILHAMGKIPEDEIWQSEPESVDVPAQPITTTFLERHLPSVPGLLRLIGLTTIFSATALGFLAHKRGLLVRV

MAO-B [5] = biological target: T3, MAO-B; experiment: Inhibition of MAO-B (unknown origin) at 1 uM relative to control
[6] = biological target: T1, Lysine-specific histone demethylase 1A; experiment: Reversible inhibition of recombinant LSD1 (unknown origin) assessed as recovery of enzyme activity at 40 uM measured 1 hr after 80-fold dilution
In short: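 Dilution assay: 2.5 µg recombinant LSD1 was preincubated 1 h at 25 °C with 40 µM compound, 1.6 µM GSK2879552 or DMSO. Aliquots were then diluted 80-fold into HRP-coupled assay solution with substrate and compared with undiluted mixtures to assess recovery of LSD1 activity.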

[7] = biological target: T1, Lysine-specific histone demethylase 1A; experiment: Competitive inhibition of recombinant LSD1 (unknown origin) up to 1.25 uM using H3K4me2 as substrate in presence of FAD by Lineweaver-Burk plot analysis
[8] = biological target: T1, Lysine-specific histone demethylase 1A; experiment: Binding affinity to LSD1 in human A549 cells assessed as thermal stability by measuring temperature at 10 uM after 1 hr by thermal shift assay; assay type: cell-based
In short: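 CETSA: A549 cells (5 × 10⁵ per sample) were exposed 1 h to 10 µM compound or DMSO, washed in PBS, and resuspended in PBS with protease inhibitor. Samples were heated 3 min at the indicated temperatures (e.g. 46, 49, 52 °C), then freeze-thawed three times in liquid nitrogen. Soluble LSD1 was measured by western blot with a GAPDH control; three independent experiments.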

[9] = biological target: T1, Lysine-specific histone demethylase 1A; experiment: Inhibition of LSD1 in human A549 cells assessed as accumulation of H3K4me1 after 96 hrs by Western blot analysis; assay type: cell-based
In short: (§1)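 A549 cells were treated with 0, 1 and 6 µM for 96 h, then lysed in RIPA buffer (50 mM Tris-HCl pH 7.5) with protease inhibitors. Lysates went through SDS-PAGE, PVDF transfer and probing for the histone mark, with ECL detection. Bands were quantified against total H3. Run at least three times; mean ± SD.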

[10] = biological target: T1, Lysine-specific histone demethylase 1A; experiment: Inhibition of LSD1 in human A549 cells assessed as accumulation of H3K4me2 after 96 hrs by Western blot analysis; assay type: cell-based; in short: as §1
[11] = biological target: T1, Lysine-specific histone demethylase 1A; experiment: Inhibition of LSD1 in human A549 cells assessed as accumulation of H3K9me1 after 96 hrs by Western blot analysis; assay type: cell-based; in short: as §1
[12] = biological target: T1, Lysine-specific histone demethylase 1A; experiment: Inhibition of LSD1 in human A549 cells assessed as accumulation of H3K9me2 after 96 hrs by Western blot analysis; assay type: cell-based; in short: as §1
A549 [13] = experiment: Antimigratory activity against human A549 cells after 48 hrs by wound healing assay; assay type: functional, cell-based
In short: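 Scratch assay: cells seeded at 1 × 10⁴ per well and grown 24 h, then the monolayer was scratched with a pipette tip. Cells were then cultured 48 h in fresh medium with 1% FBS and graded compound concentrations. Wound closure was photographed under an inverted microscope. Run at least three times; mean ± SD.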

A549 [14] = experiment: Up regulation of E-cadherin levels in human A549 cells up to 6 uM after 96 hrs by Western blot analysis; assay type: functional, cell-based
In short: (§2)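 A549 cells treated with 0, 1 or 6 µM for 96 h, harvested with trypsin and lysed in RIPA buffer (pH 7.5) with protease inhibitors. 40 lg protein/lane on SDS-PAGE, transferred to PVDF, probed overnight with specific primary antibodies. ECL detection, quantified against GAPDH loading control. At least three experiments, mean ± SD.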

A549 [15] = experiment: Up regulation of claudin-1 levels in human A549 cells up to 6 uM after 96 hrs by Western blot analysis; assay type: functional, cell-based; in short: as §2
A549 [16] = experiment: Down regulation of N-cadherin levels in human A549 cells up to 6 uM after 96 hrs by Western blot analysis; assay type: functional, cell-based; in short: as §2
A549 [17] = experiment: Down regulation of slug levels in human A549 cells up to 6 uM after 96 hrs by Western blot analysis; assay type: functional, cell-based; in short: as §2
A549 [18] = experiment: Down regulation of snail levels in human A549 cells up to 6 uM after 96 hrs by Western blot analysis; assay type: functional, cell-based; in short: as §2
A549 [19] = experiment: Effect on LSD1 expression in human A549 cells up to 6 uM after 96 hrs by Western blot analysis; assay type: functional, cell-based; in short: as §2
[20] = biological target: T1, Lysine-specific histone demethylase 1A; experiment: Inhibition of H3K4me2 binding to LSD1 in human A549 cells up to 6 uM after 96 hrs by immunoprecipitation assay; assay type: cell-based
In short: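 Co-IP: A549 cells were treated with 0 or 6 µM for 96 h, trypsinised, and lysed in IP lysis/wash buffer with protease inhibitors. LSD1 antibody was used as bait, and H3K4me2 bound to LSD1 was detected. Total cell lysate was blotted alongside with a GAPDH loading control.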

GES1 = experiment: Cytotoxicity against human GES-1 cells assessed as decrease in cell viability after 96 hrs by MTT assay; assay type: cell-based; conditions: GES1, 96 h
In short: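 GES-1 cells were grown in RPMI-1640 with 10% FBS at 37 °C and 5% CO₂. They were seeded at 3 × 10³ per well, left overnight, then given graded concentrations for 4 days (0.1% DMSO vehicle). MTT was added for 4 h at 37 °C, formazan dissolved in DMSO, and A570 read. Viability = (At/As) × 100% against solvent control.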

[21] = biological target: T1, Lysine-specific histone demethylase 1A; experiment: Inhibition of LSD1 in human A549 cells assessed as accumulation of H3K9me1 up to 6 uM after 96 hrs by Western blot analysis; assay type: cell-based
In short: (§3)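 A549 cells exposed to 0, 1 or 6 µM for 96 h, lysed in RIPA buffer (pH 7.5) with protease inhibitors. Lysates (40 µg/lane) resolved by 10% or 12% SDS-PAGE and immunoblotted for H3K4me1/2 and H3K9me1/2. ECL read-out, quantified against total histone H3 loading control. At least three experiments, mean ± SD.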

[22] = biological target: T1, Lysine-specific histone demethylase 1A; conditions: 1.6 uM
[23] = biological target: T1, Lysine-specific histone demethylase 1A; experiment: Inhibition of LSD1 in human A549 cells assessed as accumulation of H3K4me1 up to 6 uM after 96 hrs by Western blot analysis; assay type: cell-based; in short: as §3
[24] = biological target: T1, Lysine-specific histone demethylase 1A; experiment: Inhibition of LSD1 in human A549 cells assessed as accumulation of H3K4me2 up to 6 uM after 96 hrs by Western blot analysis; assay type: cell-based; in short: as §3
[25] = biological target: T1, Lysine-specific histone demethylase 1A; experiment: Inhibition of LSD1 in human A549 cells assessed as accumulation of H3K9me2 up to 6 uM after 96 hrs by Western blot analysis; assay type: cell-based; in short: as §3
A549 [26] = experiment: Antimigratory activity against human A549 cells at 6 uM after 48 hrs by wound healing assay; assay type: functional, cell-based
In short: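 Scratch wound assay in A549 monolayers: cells seeded at 1 × 10⁴ per well, incubated 24 h, then scratched with a pipette tip. Cultured 48 h in fresh medium with 1% FBS and varying compound concentrations, then photographed under an inverted microscope. At least three independent experiments, mean ± SD.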

- IC50 [1]: 0.882 µM
- inhibition at 10 µM (MAO-A [2]): 36%
- inhibition at 1 µM (MAO-A [3]): 21%
- inhibition at 10 µM (MAO-B [4]): 43%
- inhibition at 1 µM (MAO-B [5]): 15%
- inhibition [6]: Active
- inhibition [7]: Active
- T [8]: 52 °C
- inhibition [9]: Dose-dependent effect
- inhibition [10]: Dose-dependent effect
- inhibition [11]: Dose-dependent effect
- inhibition [12]: Dose-dependent effect
- inhibition [20]: Active
SMILES: Cc1cc(NN)n2nc(SCc3ccccc3)nc2n1
- Activity (A549 [13]): Dose-dependent effect
- Activity (A549 [14]): Active
- Activity (A549 [15]): Active
- Activity (A549 [16]): Active
- Activity (A549 [17]): Active
- Activity (A549 [18]): Active
- Activity (A549 [19]): inactive
- IC50 (GES1): > 50 µM

- IC50 [1]: > 50 µM
SMILES: Cc1cc(N)n2nc(SCc3ccccc3)nc2n1

- IC50 [1]: > 50 µM
SMILES: CNCCN(C)c1cc(C)nc2nc(SCc3ccccc3)nn12

- IC50 [1]: > 50 µM
SMILES: Cc1cc(NCCN)n2nc(SCc3ccccc3)nc2n1

- IC50 [1]: > 50 µM
SMILES: NNc1cc(-c2ccccc2)nc2nc(SCc3ccccc3)nn12

- IC50 [1]: > 50 µM
SMILES: Cc1cc(N2CCCC(N)C2)n2nc(SCc3ccccc3)nc2n1 (stereo not drawn)

- IC50 [1]: > 50 µM
SMILES: Cc1cc(NN)n2nc(SCc3cccc4ccccc34)nc2n1

More lines, now with the values behind:

SMILES: Cc1cc(N(C)CCN(C)C)n2nc(SCc3ccccc3)nc2n1
- IC50 [1]: > 50 µM

SMILES: Cc1cc(NN)n2ncnc2n1
- IC50 [1]: > 50 µM
- Activity [8]: inactive
- inhibition [9]: inactive
- inhibition [10]: inactive
- inhibition [11]: inactive
- inhibition [12]: inactive
- inhibition [21]: inactive

SMILES: C/C(=N\NC(=O)c1cccc(S(=O)(=O)N2CCOCC2)c1)c1cc(Cl)ccc1O
- IC50 [1]: 0.0243 µM

SMILES: Cc1cc(NCCOCCOCCN)n2nc(SCc3ccccc3)nc2n1
- IC50 [1]: > 50 µM

SMILES: O=C(O)c1ccc(CN2CCC(CN[C@@H]3C[C@H]3c3ccccc3)CC2)cc1
- inhibition [22]: Active

SMILES: c1ccc([C@@H]2C[C@H]2NC2CCNCC2)cc1 (racemic)
- inhibition [9]: Dose-dependent effect
- inhibition [10]: Dose-dependent effect
- inhibition [12]: Dose-dependent effect
- inhibition [23]: Active
- inhibition [24]: Active
- inhibition [21]: inactive
- inhibition [25]: Active
- Activity (A549 [14]): Active
- Activity (A549 [15]): Active
- Activity (A549 [16]): Active
- Activity (A549 [17]): Active
- Activity (A549 [18]): Active
- Activity (A549 [19]): inactive
- inhibition (A549 [26]): Active

SMILES: Cc1cc(N2CCCC(NC(=O)OC(C)(C)C)C2)n2nc(SCc3ccccc3)nc2n1 (stereo not drawn)
- IC50 [1]: > 50 µM
